Screening results: PubChem, several laboratories
Shown is part of a subset that was picked to be rich in hits.
UPR XBP1 act: activators of adaptive XBP1 UPR arm, primary screen, cell-based, CHO-XBP1 luciferase reporter, luminescence, uHTS. IRE1-XBP1 UPR activation; percent of tunicamycin response, DMSO as zero. activation, % at 20 µM. 0.33% of 330,000 active;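 active means versus positive control, 20 µM dose yields 30% or more activation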;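 further: 100% = tunicamycin at 10 µg/mL and 0% = DMSO only wells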
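Material: CHO-XBP1 cells stably carrying IRE1-XBP1-driven luciferase reporter / Amount: 1000 cells per well / Compound: 20 µM, 1% DMSO / Times: 6 h treatment, 37 °C / Detection: luciferase luminescence / Measure: % activation of reporter signal versus tunicamycin and DMSO controls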
Dynein transport: inhibitors of GR-EGFP nuclear translocation, primary screen, dynein cargo transport inhibitor project, imaging, high-content, 3617.4 mouse cells; test concentration mostly 20 µM; stimulated with dexamethasone, 1 µM; hits give low values; z-score, hits read low; 0.47% of 220,000 active; AID 1381, 2008;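 active means plate z-score of nuclear minus cytoplasmic receptor signal below a set negative limit, without overly bright fluorescence or cell loss, cut at about -3.5 in these data, passing the limit was not always enough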;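 further: z-score of nuclear minus cytoplasmic ring GR-EGFP intensity difference per well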
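medium = tetracycline-free induction medium containing charcoal-stripped FBS | also added = 1.0 µM final dexamethasone stimulus | schedule = 48 h induction, 1 h compound, 30 min dex at 37 °C | technique = fixed, Hoechst-stained cells imaged at 10x for EGFP | measure = GR-EGFP nuclear translocation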
UPR CHOP act: activators of apoptotic CHOP UPR arm, primary screen, cell-based, CHO-CHOP luciferase reporter, luminescence, uHTS; 0.34% of 330,000 active; AID 449763, 2010; UPR activation; percent of tunicamycin response over DMSO baseline; activation, % at 10 µM;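 active means at 10 µM dose, activation of 40% or more, normalized to positive control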;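 further: 100% = tunicamycin at 10 µg/mL and 0% = DMSO alone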
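Evaluation: % reporter activation, DMSO baseline versus tunicamycin full activation; System: CHO-CHOP luciferase reporter cell line; Input: 500 cells/well; Incubation: 6 h compound treatment, 37 °C; Measured by: Steady-Glo luciferase luminescence; Dosing: one dose, 10 µM in 0.5% DMSO; Buffer or medium: F12 medium, 10% FBS; Benchmarks: positive tunicamycin 10 µg/mL, negative DMSO alone.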
pCIP destab: p/CIP-EGFP fusion destabilizers, primary screen, fluorescence, F442A cells; Q05BA5; 16 h; 0.01% of 290,000 active; decrease of EGFP signal, % at 10 µM;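 active means EGFP signal decrease of at least 30% at 10 µM or well 3 SD below plate mean, unless failing retest; inactive means the rest, including hits failing retest or dose response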
CHOP inh: inhibitors of CHOP promoter induction, primary screen, cell-based, unfolded protein response, luciferase reporter; AID 2732, 2010; CHO-K1 CHOP-promoter luciferase, tunicamycin-induced, 15-18 h; inhibition, % at 10 µM; 3.8% of 220,000 active;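 active means compounds that reduced the stress-induced luciferase reporter signal by more than about 70% of percent inhibition, limit read from the data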;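 further: 0% = tunicamycin plus vehicle and 100% = wells without tunicamycin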
B2AR ag: beta2AR agonists driving receptor internalization, primary screen, cell-based, FAP fluorogen, flow cytometry; Am2.2-beta2AR cells; response, % (no concentration beside the values); 0.43% of 340,000 active;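 active means response above a set limit, near 3 SD of response in nonfluorescent compounds, cut at about 42% in these data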
An asterisk follows results filed as active; · = no result given.

SMILES	UPR XBP1 act	Dynein transport	UPR CHOP act	pCIP destab	CHOP inh	B2AR ag
O=C(N/N=C/c1ccc(O)cc1)c1ccc(COc2cc(Cl)ccc2Cl)o1	14	0.41	0	2	-12	49*
Cc1ccc(F)c(N=Cc2c(O)c3ccccc3oc2=O)c1	12	·	5	-3	·	-17
CCC(C)c1ccc2oc(-c3ccc(NC(=O)Cn4cnc5c(=O)n(C)c(=O)n(C)c54)cc3)nc2c1 (stereo unspecified)	25	1.9	22	-14	79*	0
Nc1ncnc2c1ncn2[C@@H]1O[C@H](COP(=O)(O)OP(=O)(O)OP(=O)(O)OP(=O)(O)OC[C@@H]2O[C@H](n3cnc4c(N)ncnc43)C(O)[C@@H]2O)[C@H](O)C1O (stereo partly specified)	·	·	·	·	19	·
C[C@H]1O[C@@H](O[C@H]2CC[C@@]3(C)C(CC[C@]4(C)C3C=C[C@]35OC[C@@]6(CCC(C)(C)C[C@H]63)[C@@H](O)C[C@]54C)[C@]2(C)CO)[C@H](O)[C@@H](O[C@@H]2O[C@H](CO)[C@@H](O)[C@H](O)[C@H]2O)[C@H]1O (stereo partly specified)	-1	·	1	·	·	-5
CCOc1ccc(C(=O)Oc2ccc(NC(C)=O)cc2)cc1	-2	-0.11	-3	5	83*	·
Cc1ccc(OCCSCc2nnc(NC(=O)Nc3cccc(Cl)c3)s2)cc1	7	-0.54	3	0	83*	4
COc1cc(C)cc(C(=O)C=Cc2ccccc2)c1O	·	·	·	·	·	25
Cc1ccc(/C=C/C(=O)C2C(=O)c3ccccc3C2=O)cc1	-6	-0.73	-3	2	95*	-1
CCCCOC(=O)Nc1nnc(-c2ccccc2OC)s1	0	-0.54	-1	-13	83*	2
CCCCCCn1c(=O)[nH]c2nc3cc(N)c(C)cc3nc2c1=O	·	-0.18	·	-27	101*	-16
CC(=O)c1ccc(OC(=O)c2nc(-c3ccccc3)oc2C)cc1	-1	·	0	-7	·	5
Cc1ccccc1NS(=O)(=O)c1cc(C(=O)NCCSC2CCCCC2)ccc1C	-2	0.47	-1	-7	72*	3
NC(=O)[C@H]1CC2(CC(c3cccc(NC(=O)COc4ccc(Cl)cc4)c3)=NO2)CN1C(=O)c1ccc(Cl)cc1 (stereo partly specified)	2	0.97	2	0	95*	25
Cc1ccc(N(Cc2ccccc2)C(=O)Cc2ccc(S(=O)(=O)N3CCOCC3)s2)cc1	-1	·	4	·	·	4
COc1ccc(Nc2n[nH]c(N)c2C(N)=O)cc1	5	-1	3	10	4	-2
CCCC(=O)c1ccc(N2CCN(C(=O)c3ccccc3Br)CC2)c(F)c1	-4	-0.27	8	-26	74*	3
COc1ccc(NC(=O)CN(C)C(=O)CSc2nc3ccccc3s2)cc1	-1	·	-2	·	·	-5
Cc1c(NC(=O)C(C)OC(=O)c2cc(Cl)ccc2O)c(=O)n(-c2ccccc2)n1C (stereo unspecified)	-3	·	-1	-13	·	-6
CC1=NOC(=O)/C1=C\c1ccc(-c2ccc(Cl)c(C(=O)O)c2)o1	-4	-0.57	-1	-12	4	10
CCCn1c(SCC(=O)N(C)CC(=O)Nc2ccc(C)cc2)n[nH]c1=O	1	·	2	·	·	-1
N#CC1=C(N)NC(SCC(=O)Nc2ccc(Br)cc2)=C(C#N)C12CCCCC2	-3	-0.42	1	-12	73*	3
O=[N+]([O-])c1cccc(/C=N/n2c(C3CCCCC3)n[nH]c2=S)c1	0	0.91	-1	10	82*	-8
C=CCn1c(=NC(=O)c2cccs2)sc2cccc(OC)c21	4	0.7	5	3	14	-6
CCCOc1ccccc1Cn1c(=O)oc2ccc(C)cc21	-3	1.1	-1	0	81*	-3
SMILES	UPR XBP1 act	Dynein transport	UPR CHOP act	pCIP destab	CHOP inh	B2AR ag
O=C1CC(Cc2ccc(Br)cc2)C(=O)N1c1ccccc1 (stereo unspecified)	-5	·	-1	-2	·	-5
Cc1ccc(C(=O)c2oc3ccccc3c2NC(=O)c2cc(-c3cc(C)ccc3O)n[nH]2)cc1	60*	0.99	10	0	71*	2
CC1(C)N=C(SCC(=O)Nc2ccc(Cl)cc2Cl)C(c2ccccc2)=N1	-1	-1.1	0	0	76*	-6
CCC(C)(C)NC(=O)C(c1ccc(C)o1)N(Cc1cccs1)C(=O)Cn1nnc2ccccc21 (stereo unspecified)	-5	-0.058	0	-12	77*	-5
O=C(COC(=O)c1cncc(Br)c1)NCc1ccc(Cl)cc1	0	-0.68	0	-8	5	-4
COc1ccccc1OS(=O)(=O)c1ccc(NC(C)=O)cc1	-2	0.93	2	-2	10	5
Cc1onc(-c2ccccc2)c1C(=O)Nc1nnc(CC(C)(C)C)s1	-3	·	0	0	·	4
Cc1nc(NCCc2ccccc2)c2oc3ccccc3c2n1	1	-1.2	5	2	76*	-4
CCOc1ccc(C2OC34CCCCC3C(C#N)(C#N)C2(C#N)C(=N)O4)cc1OC (stereo unspecified)	-2	-0.22	17	-22	-55	-1
Cc1cccc(OCCCC(=O)Nc2nc3ccccc3[nH]2)c1	-1	0.33	-1	0	73*	-10
CCOc1ccc(NC(=O)CC(=O)Nc2ccc(OCC)cc2)cc1	0	·	1	5	·	3
Cc1nn(Cc2ccccc2Cl)c(Cl)c1/C=C/C(=O)OCC(=O)NC(N)=O	-1	0.048	0	2	25	-7
Nc1cccc2c1C(=O)N(CC(=O)NC13CC4CC(CC(C4)C1)C3)C2=O	-2	0.51	-1	-9	23	-3
Cc1ccc(C(=O)Nc2onc(C)c2C#N)cc1	6	-0.49	-2	-6	3	-4
Cc1ccc(C)c(-c2csc(N)c2C(=O)OC(C)C)c1	-3	0.68	-1	0	80*	13
CCCN(CCC)Cc1cc2ccccc2c2c1COC2	0	-0.32	-2	-2	32	-6
Cc1ccccc1NC(=O)CSCc1cc(=O)n2ccsc2n1	-2	·	3	-6	·	-3
Cc1ccc(Nc2nc(-c3ccc(F)cc3)cs2)nc1	-3	·	5	-5	·	-2
C/C(=N\NC(=O)c1cc(-c2cccc([N+](=O)[O-])c2)n[nH]1)c1ccccc1O	·	0.68	·	5	94*	-12
Cc1sc2ncn(CCn3cnc4sc(C)c(C)c4c3=O)c(=O)c2c1C	5	-0.39	-2	2	90*	-2
O=C(NC1CCCCCC1)C1CC(=O)N(Cc2ccccc2)C1 (stereo unspecified)	1	-0.83	1	2	-22	-7
